From ChEMBL document CHEMBL1629705, “PSI-7851, a pronucleotide of beta-D-2'-deoxy-2'-fluoro-2'-C-methyluridine monophosphate, is a potent and pan-genotype inhibitor of hepatitis C virus replication” (Antimicrob Agents Chemother, 2010)
pEC50, pIC50: −log10 of the molar value.

Key:
Hepatitis C virus [1] = experiment: Inhibition of Hepatitis C virus Con1 recombinant NS5B polymerase after 30 mins by phosphor imaging; design: species or system Hepacivirus hominis; settings: Con1, 0.5 h
In short: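 C-terminal Δ21-truncated NS5B: 1b Con1 and 2a JFH-1 expressed in E. coli; 3a and 4a cloned from patient serum. Mix: 1 μM each NTP, [α-32P]UTP, 20 ng/μl genotype 1b(−) IRES RNA template, 40 ng/μl enzyme, 1 mM MgCl2, 0.75 mM MnCl2, 2 mM DTT, 50 mM HEPES pH 7.5. Run at 27°C: 30 min (1b, 2a) or 3 h (3a, 4a). EDTA quench, products on membrane read by phosphorimager. Duplicates; IC50 calculated.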

[2] = target: DNA-directed RNA polymerase II subunit RPB1 (Homo sapiens, UniProt P24928); experiment: Inhibition of human RNA polymerase 2
In short: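 In vitro transcription by HeLa nuclear extract from CMV immediate-early promoter DNA. Mix: 400 μM ATP, CTP and UTP, 16 μM GTP, [α-32P]GTP, 3 mM MgCl2, in 20 mM HEPES pH 7.9 buffer with KCl, EDTA, DTT and glycerol. Inhibitor up to 1 mM. 30°C for 60 min. RNA purified, run on 6% sequencing gel and quantified by phosphorimager.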

Hepatitis C virus [3] = experiment: Selectivity ratio of EC90 for Hepatitis C virus harboring NS5B polymerase S282T mutant gene to EC90 for Hepatitis C virus harboring wild-type NS5B polymerase; format: functional, Hepacivirus hominis
In short: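 Clone A genotype 1b (Con1) replicon cells, wild-type or S282T mutant (selected with 2′-C-methyladenosine). 1,500 cells/well, 4 days with serially diluted compound. HCV RNA by real-time RT-PCR; EC90 from dose–response.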

Hepatitis C virus [4] = experiment: Antiviral activity against Hepatitis C virus harboring wild-type NS5B infected in human HuH7 cells by luciferase-based replicon assay; format: functional, Hepacivirus hominis; settings: Huh-7
[5] = system: Human immunodeficiency virus; experiment: Antiviral activity against HIV infected in human HeLaP4 cells by beta-galactosidase-based reporter gene assay; format: functional, organism-based; settings: Human immunodeficiency virus 1, HeLaP4
In short: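 P4 cells (HeLa expressing CD4/CXCR4 with HIV-1 LTR-driven LacZ), 10,000 cells/well, incubated overnight at 37°C, 5% CO2. Compound added 4 h before infection with HIV NL4-3 (4 ng/well p24-equivalent) plus DEAE-dextran 20 μg/ml. Incubated further 40–42 h. Beta-galactosidase read by luminescence; percent inhibition versus no-drug wells.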

HepG2 = experiment: Mitochondrial toxicity in human HepG2 cells assessed as effect on mitochondrial cytochrome c oxidase subunit 2 gene level up to 100 uM after 14 days by real-time PCR assay; format: cell-based; settings: hepg2, 336 h
In short: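 HepG2 or CEM cells incubated 14 days with compound up to 100 μM, ddC as control. Medium and compound replenished on days 7 and 11. Mitochondrial COXII gene and nuclear rDNA measured by multiplex quantitative RT-PCR.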

Hepatitis C virus [6] = experiment: Antiviral activity against Hepatitis C virus Con1 infected in human lunet cells assessed as inhibition of viral RNA replication after 4 days by luciferase reporter gene assay; format: functional, organism-based, Hepacivirus hominis; settings: 96 h
In short: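 Genotype 1b Con1 subgenomic replicon cells (ET-lunet, 3,000 cells/well, firefly luciferase ET replicon; clone A, 1,500 cells/well) incubated 4 days with serially diluted compound. Replication read by luciferase luminescence and/or real-time RT-PCR.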

[7] = Cytotoxicity against human HepG2 cells assessed as effect on cellular GAPDH RNA level after 8 days by quantitative real-time PCR; format: cell-based

SMILES | pIC50 (Hepatitis C virus [1]) | pIC50 [2] | Selectivity ratio (Hepatitis C virus [3]) | EC90 (Hepatitis C virus [4]) | pEC50 [5] | Activity (HepG2) | pEC50 (Hepatitis C virus [6]) | EC90 (Hepatitis C virus [6]) | CC50 at 192 h [7]
C[C@@]1(F)[C@H](O)[C@@H](COP(=O)(O)OP(=O)(O)OP(=O)(O)O)O[C@H]1n1ccc(=O)[nH]c1=O [GS-461203] | 5.80 | < 3.30 |  |  |  |  |  |  | 
CC(C)OC(=O)[C@H](C)NP(=O)(OC[C@H]1O[C@@H](n2ccc(=O)[nH]c2=O)[C@](C)(F)[C@@H]1O)Oc1ccccc1 (some centres undefined) |  |  | 16.4 | 0.45 µM | < 4.00 | Non-toxic | 5.87 | 3.81 µM | > 100 µM
